ChEMBL document CHEMBL4196235, “SAR of 4-Alkoxybenzoic Acid Inhibitors of the Trypanosome Alternative Oxidase” (ACS Med Chem Lett, 2018)
≈ marks a conversion by molar mass, not a printed value. Calls of active or inactive are those of the source. The rule behind the calls is not given here.

How the values were obtained:
[1] = Dissociation constant, pKa of the compound; assay type: physicochemical
[2] = target: T1, Alternative oxidase, mitochondrial (Trypanosoma brucei brucei, UniProt Q26710); test: Inhibition of recombinant Trypanosoma brucei brucei alternative oxidase using ubiquinol-1 as substrate incubated for 2 mins followed by substrate addition by spectrophotometric method
T1 sequence (Q26710 whole entry): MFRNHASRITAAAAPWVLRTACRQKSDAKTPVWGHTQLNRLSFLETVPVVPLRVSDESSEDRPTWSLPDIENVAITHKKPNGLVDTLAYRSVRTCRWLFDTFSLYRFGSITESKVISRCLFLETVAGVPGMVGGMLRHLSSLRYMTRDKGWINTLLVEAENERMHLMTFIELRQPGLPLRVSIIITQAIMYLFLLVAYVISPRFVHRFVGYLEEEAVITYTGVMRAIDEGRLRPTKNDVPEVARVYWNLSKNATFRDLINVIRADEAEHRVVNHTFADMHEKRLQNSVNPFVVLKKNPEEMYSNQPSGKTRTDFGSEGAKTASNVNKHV
Method in brief: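 The assay measured inhibition of the ubiquinol oxidase activity of purified recombinant ∆MTS-TAO from T. b. brucei.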

[3] = test system: Trypanosoma brucei brucei; test: Resistance factor, ratio of EC50 for diminazene, pentamidine and melaminophenyl arsenical-resistant bloodstream trypomastigote stage of Trypanosoma brucei brucei B48 harboring TbAT1 deletions to EC50 for bloodstream trypomastigote stage of wild-type Trypanosoma brucei brucei Lister 427; assay type: functional
[4] = test system: Trypanosoma brucei brucei; test: Antiparasitic activity against bloodstream trypomastigote stage of wild type Trypanosoma brucei brucei Lister 427 at 100 uM after 48 hrs by resazurin dye based fluorescence assay; assay type: functional, organism-based
[5] = test system: Trypanosoma brucei brucei; test: Antiparasitic activity against bloodstream trypomastigote stage of wild type Trypanosoma brucei brucei Lister 427 after 48 hrs by resazurin dye based fluorescence assay; assay type: functional, organism-based
Method in brief: (§1)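 Bloodstream trypomastigotes of T. b. brucei s427 (wild type) were tested, both with and without glycerol. EC50 values are the mean of 3 experiments ± SEM.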

[6] = test system: Trypanosoma brucei brucei; test: Antiparasitic activity against bloodstream trypomastigote stage of wild type Trypanosoma brucei brucei Lister 427 after 48 hrs in presence of glycerol by resazurin dye based fluorescence assay; assay type: functional; details: Lister 427, 48 h; method in brief: as §1
[7] = test system: Trypanosoma brucei brucei; test: Resistant factor, ratio of EC50 for pentamidine-resistant bloodstream trypomastigote stage of Trypanosoma brucei brucei harboring AQP1 to 3 deletions to EC50 for bloodstream trypomastigote stage of wild-type Trypanosoma brucei brucei Lister 427 in presence of glycerol; assay type: functional
[8] = Selectivity index, ratio of CC50 for HEK293T cells to EC50 for bloodstream trypomastigote stage of wild type Trypanosoma brucei brucei Lister 427; assay type: toxicity; details: human; read-out: Ratio CC50/EC50
Method in brief: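 The selectivity index was calculated as CC50 in HEK cells divided by EC50 against wild-type T. b. brucei s427 bloodstream trypomastigotes.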

[9] = Cytotoxicity against HEK293T cells after 30 hrs by resazurin dye based fluorescence assay; assay type: cell-based, HEK-293T; details: human
Method in brief: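 Cytotoxicity was measured on human embryonic kidney (HEK) cells and reported as CC50. Values are the mean of 3 experiments ± SEM.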

[10] = test system: Trypanosoma brucei brucei; test: Resistant factor, ratio of EC50 for bloodstream trypomastigote stage of wild-type Trypanosoma brucei brucei Lister 427 assessed as inhibition of respiration in presence of glycerol to EC50 for bloodstream trypomastigote stage of wild-type Trypanosoma brucei brucei Lister 427 assessed as inhibition of respiration in absence of glycerol; assay type: functional
[11] = Selectivity index, ratio of CC50 for HEK293T cells to EC50 for pentamidine-resistant bloodstream trypomastigote stage of Trypanosoma brucei brucei harboring AQP1 to 3 deletions; assay type: toxicity; details: human; read-out: Ratio CC50/EC50
[12] = target: T1, Alternative oxidase, mitochondrial; test: Binding affinity to recombinant Trypanosoma brucei brucei 427 alternative oxidase expressed in Escherichia coli BL21 cells using ubiquinol-1 as substrate by spectrophotometric method

C/C(=C\CO)CC/C=C(\C)COc1ccc(C(=O)O)c(F)c1
pKa [1]: < 5
IC50 [2]: 1.1 µM
Ratio EC50 [3]: <1
Activity [4]: inactive

C/C(=C\Cc1c(O)c(Cl)c(C)c(C=O)c1O)CC/C=C(\C)[C@@H]1CC(=O)C(C)(C)O1 [ASCOFURANONE]
MIC ([5]; Lister 427, 48 h): 250 µM (≈ 105 µg/mL)
MIC [6]: 0.03 µM

CCOC(=O)c1ccc(OC/C(C)=C/CC/C(C)=C/CO)cc1O
IC50 [2]: > 5 µM
Ratio EC50 [3]: <1

C/C(=C\CO)CC/C=C(\C)CC/C=C(\C)COc1cc(C)c(C(=O)O)c(O)c1
pKa [1]: < 5
IC50 [2]: 0.0031 µM
Ratio EC50 [3]: <1
Activity [4]: inactive

O=Cc1ccc(OCCCCCCCCCCCCCBr)cc1O
EC50 ([5]; Lister 427, 48 h): 17.6 µM
IC50 [2]: 0.073 µM

COC(=O)c1c(C)cc(OCCCCCCCCCCCCC[P+](c2ccccc2)(c2ccccc2)c2ccccc2)cc1O.[Br-]
Ratio EC50 [7]: >2
Ratio EC50 [3]: <1

COC(=O)c1ccc(OCCCCCCCCCCCCC[P+](c2ccccc2)(c2ccccc2)c2ccccc2)cc1F.[Br-]
EC50 ([5]; Lister 427, 48 h): 0.05 µM
selectivity ratio [8]: 4.5
CC50 at 30 h [9]: 0.22 µM
Ratio EC50 [7]: >2
IC50 [2]: 0.74 µM
Ratio EC50 [3]: <1

O=C(O)c1ccc(OCCCCCCCCCC[P+](c2ccccc2)(c2ccccc2)c2ccccc2)cc1O.[Br-]
EC50 ([5]; Lister 427, 48 h): 0.73 µM
selectivity ratio [8]: 11
CC50 at 30 h [9]: 8.2 µM
Ratio EC50 [10]: <1
IC50 [2]: > 5 µM
Ratio EC50 [3]: <1

O=C(O)c1ccc(OCCCCCCCCCCCCC[P+](c2ccccc2)(c2ccccc2)c2ccccc2)cc1O.[Br-]
EC50 ([5]; Lister 427, 48 h): 0.086 µM
selectivity ratio [8]: 227
CC50 at 30 h [9]: 19.6 µM
Ratio EC50 [7]: >2
IC50 [2]: > 5 µM
Ratio EC50 [3]: <1

C/C(=C\CO)CC/C=C(\C)COc1ccc(C(=O)O)c(O)c1
pKa [1]: < 5
IC50 [2]: 2.1 µM
Ratio EC50 [3]: <1
Activity [4]: inactive

COC(=O)c1ccc(OC/C(C)=C/CC/C(C)=C/CO)cc1C
CC50 at 30 h [9]: > 100 µM
IC50 [2]: 1.69 µM
Ratio EC50 [3]: <1
Activity [4]: inactive

C/C(=C\CO)CC/C=C(\C)COc1ccc(C(=O)O)cc1
pKa [1]: < 5
IC50 [2]: 2.4 µM
Ratio EC50 [3]: <1
Activity [4]: inactive

CC(=O)OC/C=C(\C)CC/C=C(\C)COC(=O)c1ccc(O)cc1O
CC50 at 30 h [9]: > 20 µM
Ratio EC50 [10]: <1
IC50 [2]: 0.0091 µM
Ratio EC50 [3]: <1

COC(=O)c1cc(OCCCCCCCCCCCCC[P+](c2ccccc2)(c2ccccc2)c2ccccc2)ccc1O.[Br-]
EC50 ([5]; Lister 427, 48 h): 0.028 µM
CC50 at 30 h [9]: 0.64 µM
IC50 [2]: 0.012 µM
Ratio EC50 [3]: <1

COC(=O)c1ccc(OCCCCCCCCCCCCCBr)cc1C
Activity [5]: inactive
Ratio EC50 [3]: <1

COC(=O)c1ccc(OCCCCCCCCCC[P+](c2ccccc2)(c2ccccc2)c2ccccc2)cc1O.[Br-]
EC50 ([5]; Lister 427, 48 h): 0.002 µM
selectivity ratio [8]: 184
CC50 at 30 h [9]: 0.44 µM
IC50 [2]: > 5 µM
Ratio EC50 [3]: <1

CCOC(=O)c1c(C)cc(OCCCCCCCCCCCCC[n+]2cccc3ccccc32)cc1O.[Br-]
EC50 ([5]; Lister 427, 48 h): 0.29 µM
selectivity ratio [8]: 2.1
CC50 at 30 h [9]: 0.61 µM
IC50 [2]: > 5 µM
Ratio EC50 [3]: <1

COC(=O)c1ccc(OCCCCCCCCCCCCCBr)cc1F
Activity [5]: inactive
Ratio EC50 [3]: <1

CCOC(=O)c1c(C)cc(OC/C(C)=C/CC/C(C)=C/CC/C(C)=C/COC(C)=O)cc1O
EC50 ([5]; Lister 427, 48 h): 6.6 µM
selectivity ratio [8]: 3.1
CC50 at 30 h [9]: 20.8 µM
IC50 [2]: > 5 µM
Ratio EC50 [3]: <1

CCOC(=O)c1c(C)cc(OCCCCCCCCCCCCCBr)cc1O
EC50 ([5]; Lister 427, 48 h): 8.9 µM
selectivity ratio [8]: 3.3
CC50 at 30 h [9]: 29.6 µM
Ratio EC50 [10]: <1
IC50 [2]: > 5 µM
Ratio EC50 [3]: <1

Cc1cc(OCCCCCCCCCCCCC[P+](c2ccccc2)(c2ccccc2)c2ccccc2)cc(O)c1C(=O)O.[Br-]
EC50 ([5]; Lister 427, 48 h): 0.013 µM
selectivity ratio [8]: 64
CC50 at 30 h [9]: 0.83 µM
Ratio EC50 [10]: <1
selectivity ratio [11]: 230
IC50 [2]: 0.0042 µM
Ratio EC50 [3]: <1

CC(=O)OC/C=C(\C)CC/C=C(\C)COC(=O)c1ccc(OC/C(C)=C/CC/C(C)=C/COC(C)=O)cc1O
IC50 [2]: > 5 µM
Ratio EC50 [3]: <1

O=Cc1ccc(OCCCCCCCCCCCCC[n+]2cccc3ccccc32)cc1O
EC50 ([5]; Lister 427, 48 h): 1.75 µM
selectivity ratio [8]: > 114
CC50 at 30 h [9]: > 200 µM
IC50 [2]: 1.23 µM

N=C(N)c1ccc(OCCCCCOc2ccc(C(=N)N)cc2)cc1 [PENTAMIDINE]
EC50 ([5]; Lister 427, 48 h): 0.0042 µM

O=C(O)c1ccc(OCCCCCCCCCCCCC[P+](c2ccccc2)(c2ccccc2)c2ccccc2)cc1F.[Br-]
EC50 ([5]; Lister 427, 48 h): 0.037 µM
selectivity ratio [8]: 225
CC50 at 30 h [9]: 8.35 µM
Ratio EC50 [7]: >2
IC50 [2]: > 5 µM
Ratio EC50 [3]: <1

COC(=O)c1ccc(OCCCCCCCCCCCCC[n+]2cccc3ccccc32)cc1C.[Br-]
EC50 ([5]; Lister 427, 48 h): 0.16 µM
selectivity ratio [8]: 1.9
CC50 at 30 h [9]: 0.3 µM
IC50 [2]: > 5 µM
Ratio EC50 [3]: <1

O=C(NO)c1ccccc1O [SALICYLHYDROXAMIC ACID]
EC50 ([5]; Lister 427, 48 h): 62.9 µM

COC(=O)c1ccc(OCCCCCCCCCCCCC[n+]2cccc3ccccc32)cc1F.[Br-]
EC50 ([5]; Lister 427, 48 h): 2.4 µM
selectivity ratio [8]: 1.4
CC50 at 30 h [9]: 3.36 µM
Ratio EC50 [10]: <1
IC50 [2]: > 5 µM
Ratio EC50 [3]: <1

COC(=O)c1ccc(OC/C(C)=C/CC/C(C)=C/CO)cc1F
CC50 at 30 h [9]: > 100 µM
IC50 [2]: > 5 µM
Ratio EC50 [3]: <1
Activity [4]: inactive

CC(C)=CCOc1ccc(C(=O)O)c(O)c1
Ki [12]: 5 µM

COc1cc(OCCCCCCCCCCCCCBr)cc(O)c1C=O
IC50 [2]: 2.3 µM
Ratio EC50 [3]: <1
Activity [4]: inactive

C/C(=C\CO)CC/C=C(\C)COc1ccc(C(=O)O)c(C)c1
pKa [1]: < 5
IC50 [2]: 0.92 µM
Ratio EC50 [3]: <1
Activity [4]: inactive

COC(=O)c1ccc(OCCCCCCCCCCCCC[P+](c2ccccc2)(c2ccccc2)c2ccccc2)cc1O.[Br-]
EC50 ([5]; Lister 427, 48 h): 0.018 µM
IC50 [2]: 0.015 µM
Ratio EC50 [3]: <1

COC(=O)c1ccc(OCCCCCCCCCCCCCBr)cc1O
EC50 ([5]; Lister 427, 48 h): 8.1 µM
selectivity ratio [8]: 3.5
CC50 at 30 h [9]: 28.6 µM
Ratio EC50 [10]: <1
IC50 [2]: > 5 µM
Ratio EC50 [3]: <1

COC(=O)c1ccc(OC/C(C)=C/CC/C(C)=C/COC(C)=O)cc1C
EC50 ([5]; Lister 427, 48 h): 17 µM
selectivity ratio [8]: 2.7
CC50 at 30 h [9]: 45.1 µM
IC50 [2]: > 5 µM
Ratio EC50 [3]: <1

Cc1cc(OCCCCCCCCCCCCC[P+](c2ccccc2)(c2ccccc2)c2ccccc2)ccc1C(=O)O.[Br-]
EC50 ([5]; Lister 427, 48 h): 0.19 µM
selectivity ratio [8]: 22
CC50 at 30 h [9]: 4.24 µM
Ratio EC50 [10]: <1
IC50 [2]: > 5 µM
Ratio EC50 [3]: <1

COC(=O)c1ccc(OCCCCCCCCCCCCC[P+](c2ccccc2)(c2ccccc2)c2ccccc2)cc1C.[Br-]
EC50 ([5]; Lister 427, 48 h): 0.018 µM
selectivity ratio [8]: 19
CC50 at 30 h [9]: 0.35 µM
Ratio EC50 [7]: >2
IC50 [2]: > 5 µM
Ratio EC50 [3]: <1

COC(=O)c1ccc(OC/C(C)=C/CC/C(C)=C/COC(C)=O)cc1F
Ratio EC50 [3]: <1

Cc1cc(OCCCCCCCCCCCCC[n+]2cccc3ccccc32)ccc1C(=O)O.[Br-]
EC50 ([5]; Lister 427, 48 h): 10.6 µM
selectivity ratio [8]: 2.3
CC50 at 30 h [9]: 24.4 µM
IC50 [2]: > 5 µM
Ratio EC50 [3]: <1

COC(=O)c1ccc(OC/C(C)=C/CC/C(C)=C/CO)cc1O
Ratio EC50 [3]: <1

COC(=O)c1ccc(OC/C(C)=C/CC/C(C)=C/COC(C)=O)cc1O
EC50 ([5]; Lister 427, 48 h): 19.3 µM
selectivity ratio [8]: 1.7
CC50 at 30 h [9]: 31.8 µM
IC50 [2]: > 5 µM
Ratio EC50 [3]: <1
